The subject of one experiment is HT-29. The experiment in a line: Cytotoxicity against human HT-29 cells after 48 hrs by SRB assay. Type of experiment: functional. Conditions: HT-29, 48 h. The essentials:
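CHO-K1 (Chinese hamster ovary subclone) and HT-29 cells grown in MEM with Earle's salts, L-glutamine, nonessential amino acids and sodium pyruvate. Seeded at 5000 cells/well. Compounds dissolved in DMSO, serially diluted in medium, and tested at 10 concentrations spanning 66.7–0.01 µg/mL. SRB protein read at 490 nm at 0 and 48 h. GI50 derived against vehicle-only and time-zero values.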
On the technique in general: The SRB assay estimates cell density from bound dye.

Another experiment deals with CHO-K1. The experiment in a line: Cytotoxicity against Chinese hamster CHO-K1 cells after 48 hrs by SRB assay. Conditions: Cricetulus griseus, CHO-K1, 48 h.
The test system of the next experiment is NCI-H460. The experiment in a line: Cytotoxicity against human H460 cells after 48 hrs by SRB assay. It is filed as functional. Conditions: NCI-H460, 48 h. The essentials: (§1)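 Cells grown in RPMI 1640 with L-glutamine and 5% fetal bovine serum, in a humidified incubator at 37 °C and 5% CO2. Seeded at 5000 cells/well. Pure compounds dissolved in DMSO, serially diluted in medium, and tested at 10 concentrations between 66.7 and 0.01 µg/mL. Total protein measured by SRB at 490 nm at 0 and 48 h. GI50 taken against vehicle-only and time-zero readings.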

For the next experiment, the system named is MCF7. The experiment in a line: Cytotoxicity against human MCF7 cells after 48 hrs by SRB assay. Type of experiment: functional. Conditions: MCF7, 48 h. The essentials:
as §1

In the next experiment the test system is SF-268. The experiment in a line: Cytotoxicity against human SF268 cells after 48 hrs by SRB assay. It is filed as functional. The following applies: SF-268, 48 h. The essentials: as §1

`C=C1CCC[C@H]2[C@](C)(CC3=C(O)C(=O)C=C(OC)C3=O)[C@@H](C)CC[C@]12C` [ILIMAQUINONE]: the GI50 in the experiment on HT-29 turned out to be 5.4 µM; in the experiment on CHO-K1 it was 2 µM; with NCI-H460, 1.8 µM; with MCF7 it was 3.9 µM; in the experiment on SF-268, 2.7 µM.

Turning to `C=C1CCC[C@H]2[C@](C)(CC3=C(O)C(=O)C=C(NCCC(=O)O)C3=O)[C@@H](C)CC[C@]12C` [SMENOSPONGINE C], the GI50 worked out at 28 µM with HT-29; 18 µM in the experiment with CHO-K1; 14 µM in the experiment with NCI-H460; 31 µM with MCF7; 20 µM in the experiment with SF-268.

For `C=C1CCC[C@@]23OC4=C(C[C@]2(C)[C@@H](C)CC[C@@]13C)C(=O)C(OC)=CC4=O` [DACTYLOQUINONE B], the GI50 with HT-29 turned out to be 46 µM; in the experiment with CHO-K1 it was 43 µM; with NCI-H460, 30 µM; in the experiment with MCF7, 41 µM; in the experiment on SF-268, 32 µM.

Regarding `C=C1CCC[C@H]2[C@](C)(CC3=C(O)C(=O)C=C(NCC(=O)O)C3=O)[C@@H](C)CC[C@]12C` [SMENOSPONGINE B], the GI50 in the experiment on HT-29 came to 6 µM; with CHO-K1, 3 µM; with NCI-H460, 6 µM; in the experiment with MCF7, 10 µM; in the experiment with SF-268, 9.7 µM.

For the molecule `C=C1CCC[C@H]2[C@](C)(Cc3c(O)c(O)cc4ncoc34)[C@@H](C)CC[C@]12C` [NAKIJINOL B], the GI50 in the experiment with HT-29 is 21 µM; with CHO-K1 it was 11 µM; in the experiment with NCI-H460, 24 µM; in the experiment on MCF7, 35 µM; in the experiment with SF-268, 24 µM.

Consider `C=C1CCC[C@H]2[C@](C)(Cc3c(OC(C)=O)c(OC(C)=O)cc4ncoc34)[C@@H](C)CC[C@]12C` [NAKIJINOL B DIACETATE], for which the GI50 with HT-29 came to 15 µM; with CHO-K1, 5.2 µM; in the experiment with NCI-H460 it was 6.8 µM; in the experiment with MCF7, 19 µM; in the experiment with SF-268 it was 9 µM.

In general, GI50 refers to the concentration that inhibits growth by half. Read a low GI50 as more potent growth inhibition.

The values above are taken from ChEMBL document CHEMBL1667738, “Sesquiterpene benzoxazoles and sesquiterpene quinones from the marine sponge Dactylospongia elegans” (2011).
